Measured values as given in ChEMBL document CHEMBL1944532, “Synthesis and evaluation of anticancer activity of some novel 6-aryl-2-(p-sulfamylphenyl)-pyridazin-3(2H)-ones” (Eur J Med Chem, 2012).
The source made the active and inactive calls. The rule behind the calls is not given here.

Tests used:
SF-539 = assay: Cytotoxicity against human SF539 cells after 48 hrs by SRB assay; assay type: functional; conditions: SF-539, 48 h
Summary of the method: (§1)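 NCI five-dose screen on the ~60-line human tumor panel. Cells grown in RPMI-1640 with 5% fetal calf serum and 2 mM L-glutamine, seeded at line-dependent density and preincubated 24 h. Compound added from DMSO at 10-fold dilutions from 10^-4 to 10^-8 M, continuous exposure 48 h. Growth read by sulforhodamine B protein stain. GI50, TGI and LC50 derived per line.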

DU-145 = assay: Cytotoxicity against human DU145 cells after 48 hrs by SRB assay; assay type: functional; conditions: DU-145, 48 h
Summary of the method: (§2)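 NCI ~60-line panel in RPMI-1640 with 5% fetal calf serum and 2 mM L-glutamine, pre-incubated 24 h. Compound in DMSO tested at five 10-fold concentrations (10^-4 to 10^-8 M) with 48 h continuous exposure. Growth measured by sulforhodamine B protein assay. GI50 (50% net growth inhibition), TGI (total inhibition) and LC50 (50% net cell death) derived from dose-response.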

A549 = assay: Cytotoxicity against human A549/ATCC cells assessed as cell growth at 10 uM after 48 hrs by SRB assay; assay type: functional; conditions: A549, 48 h, read-out: Activity
Summary of the method: (§3)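 NCI primary single-dose screen at 10^-5 M against the ~60 human tumour cell line panel. Cells grown in RPMI-1640 with 5% fetal calf serum and 2 mM L-glutamine and pre-incubated 24 h before compound addition. Compound added from DMSO solution with 48 h exposure. Growth read by sulforhodamine B protein staining.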

SNB-19 = assay: Cytotoxicity against human SNB19 cells after 48 hrs by SRB assay; assay type: functional; conditions: SNB-19, 48 h
Summary of the method: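 NCI 60-cell-line five-dose screen. Cells were grown in 1640 medium with 5% fetal calf serum and 2 mM L-glutamine, with inoculum density set by cell line, and pre-incubated 24 h. Compound in DMSO was added at 10^-4 to 10^-8 M (10-fold steps) with 48 h continuous exposure. Growth was read by SRB protein assay, and GI50, TGI and LC50 were derived from dose-response.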

MOLT-4 = assay: Cytotoxicity against human MOLT4 cells assessed as cell growth at 10 uM after 48 hrs by SRB assay; assay type: functional; conditions: MOLT-4, 48 h, read-out: Activity
Summary of the method: (§4)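 NCI primary single-dose screen at 10^-5 M against the full panel of about 60 human tumor cell lines. Cells were in RPMI-1640 with 5% fetal calf serum and 2 mM L-glutamine and preincubated 24 h. Compound was given in DMSO with 48 h exposure. Growth was estimated by sulforhodamine B protein assay.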

OVCAR-8 = assay: Cytotoxicity against human OVCAR8 cells after 48 hrs by SRB assay; assay type: functional; conditions: OVCAR-8, 48 h; summary of the method: as §1
Hs-578T = assay: Cytotoxicity against human Hs578T cells after 48 hrs by SRB assay; assay type: functional; summary of the method: as §2
UACC-62 = assay: Antitumor activity against human UACC62 cells implanted in mouse dosed qd for 4 days by formazan dye-based hollow fiber assay; assay type: functional, organism-based
Summary of the method: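 Cells grown inside polyvinylidene fluoride hollow fibers; each line implanted into both intraperitoneal and subcutaneous compartments in mice. Compound given ip at two doses on a QD x 4 schedule. Fibers then recovered and viable cell mass measured by formazan dye conversion. Scored 2 per dose giving ≥50% reduction in viable cell mass (%T/C 50).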

UACC-257 = assay: Cytotoxicity against human UACC257 cells assessed as cell growth at 10 uM after 48 hrs by SRB assay; assay type: functional; conditions: UACC-257, 48 h, read-out: Activity
Summary of the method: (§5)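 NCI primary one-dose screen at 10^-5 M against the full panel of about 60 human tumour cell lines, run to the NCI Drug Evaluation Branch protocol.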

BT-549 = assay: Cytotoxicity against human BT549 cells assessed as cell growth at 10 uM after 48 hrs by SRB assay; assay type: functional; conditions: BT-549, 48 h, read-out: Activity; summary of the method: as §3
T47D = assay: Cytotoxicity against human T47D cells assessed as cell growth at 10 uM after 48 hrs by SRB assay; assay type: functional; conditions: read-out: Activity; summary of the method: as §5
COLO 205 = assay: Cytotoxicity against human COLO205 cells after 48 hrs by SRB assay; assay type: functional; conditions: COLO 205, 48 h; summary of the method: as §2
[1] = Toxicity in ip dosed athymic nude mouse assessed as lethality after 2 weeks; assay type: organism-based; conditions: in vivo
Summary of the method: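 Maximum tolerated dose determination in athymic nude mice. Single ip injection of 400, 200 or 100 mg/kg, one mouse per dose. Compound solubilized in DMSO. Feed and water ad libitum. Mice observed 2 weeks for body weight loss, lethality and other toxicity signs; sacrificed if weight loss exceeds 20%.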

MCF7 = assay: Cytotoxicity against human MCF7 cells assessed as cell growth at 10 uM after 48 hrs by SRB assay; assay type: functional; conditions: MCF7, 48 h, read-out: Activity; summary of the method: as §4
HCT-15 = assay: Cytotoxicity against human HCT15 cells after 48 hrs by SRB assay; assay type: functional; conditions: HCT-15, 48 h; summary of the method: as §2

For `CCc1ccc(-c2ccc(=O)n(-c3ccc(S(N)(=O)=O)cc3)n2)cc1`, which LC50 (SF-539) is on record?
The LC50 was over 100 µM.

What about the GI50 (SF-539; read-out: GI50) of the same compound?
Its GI50 is 1840 nM.

And the GI50 (SF-539; read-out: pGI50 (converted))?
Its GI50 is 1820 nM.

What about the TGI (SF-539; read-out: pTGI (converted)) of the same compound?
The TGI was 22.9 µM.

What about the LC50 (DU-145) of the same compound?
Its LC50 is over 100 µM.

What about the GI50 (DU-145; read-out: GI50) of the same compound?
The GI50 was 13.8 µM.

And the GI50 (DU-145; read-out: pGI50 (converted))?
Its GI50 is 13.8 µM.

What about the TGI (DU-145; read-out: pTGI) of the same compound?
The TGI was over 100 µM.

What about the growth at 10 µM (A549) of the same compound?
Its growth at 10 µM is 18%.

And the LC50 (SNB-19)?
The LC50 was over 100 µM.

And the GI50 (SNB-19; read-out: GI50)?
The GI50 was 4.41 µM.

And the GI50 (SNB-19; read-out: pGI50 (converted))?
Its GI50 is 4.37 µM.

And the TGI (SNB-19; read-out: pTGI (converted))?
The TGI was 36.3 µM.

What about the growth at 10 µM (MOLT-4) of the same compound?
The growth at 10 µM was 16%.

And the LC50 (OVCAR-8)?
The LC50 was over 100 µM.

And the GI50 (OVCAR-8; read-out: GI50)?
Its GI50 is 11 µM.

What about the GI50 (OVCAR-8; read-out: pGI50 (converted)) of the same compound?
The GI50 was 11 µM.

What about the TGI (OVCAR-8; read-out: pTGI) of the same compound?
The TGI was over 100 µM.

And the LC50 (50% net cell kill) (Hs-578T)?
The LC50 (50% net cell kill) was over 100 µM.

And the GI50 (Hs-578T; read-out: GI50)?
Its GI50 is 1030 nM.

What about the GI50 (Hs-578T; read-out: pGI50 (converted)) of the same compound?
The GI50 was 1020 nM.

What about the TGI (Hs-578T; read-out: pTGI (converted)) of the same compound?
The TGI was 17 µM.

And the Activity (UACC-62)?
Its Activity is “inactive”.

What about the growth at 10 µM (UACC-257) of the same compound?
The growth at 10 µM was 22.3%.

What about the growth at 10 µM (BT-549) of the same compound?
Its growth at 10 µM is 7.69%.

What about the growth at 10 µM (T47D) of the same compound?
Its growth at 10 µM is 33.4%.

What about the LC50 (COLO 205) of the same compound?
Its LC50 is over 100 µM.

And the GI50 (COLO 205; read-out: GI50)?
Its GI50 is 976 nM.

And the GI50 (COLO 205; read-out: pGI50 (converted))?
The GI50 was 977 nM.

What about the TGI (COLO 205; read-out: pTGI (converted)) of the same compound?
Its TGI is 30.9 µM.

And the MTD at 336 h [1]?
The MTD at 336 h was 400 mg/kg.

What about the growth at 10 µM (MCF7) of the same compound?
The growth at 10 µM was 30.1%.

What about the LC50 (HCT-15) of the same compound?
Its LC50 is over 100 µM.

What about the GI50 (HCT-15; read-out: GI50) of the same compound?
The GI50 was 661 nM.

What about the GI50 (HCT-15; read-out: pGI50 (converted)) of the same compound?
Its GI50 is 661 nM.

What about the TGI (HCT-15; read-out: pTGI) of the same compound?
Its TGI is over 100 µM.
